Results from PubChem BioAssay.
Active and inactive are the calls of the source.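 The calls were made as follows, unless noted: active = inhibition above 20% together with a positive visual image hit; inconclusive = visual image hit but inhibition not above 20%; inactive = no visual image hit.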

Columns and labels:
[1] = inhibitors of TNFa-induced NFkB p65 translocation, primary screen, imaging, HUVEC, MLSMR starter and 10KST1 sets (AID 438); conditions: HUVEC TNFa-induced p65 nuclear translocation; cell count: measured here: nuclei count (cytotoxicity indicator), at 2.08 µM; inhibition: at 2 µM, stronger effect = higher value, 0% TNFa-plus-vehicle, 100% no-TNFa wells;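 also: compound added about 3h40 before a 20 min TNFalpha stimulation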;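 as to inhibition: signal is the nuclear over cytoplasmic p65 intensity ratio per well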
[2] = endothelial E-selectin expression blockers – imaging, HUVEC, immunofluorescence, MLSMR starter and 10KST1 sets, primary screen (AID 487;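 active = visually confirmed hit in the image check and inhibition above 20%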;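 as to inhibition: signal is fraction of cell area covered by stained E-selectin grains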;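 as to nuclei count: 100% = median nuclei count of all wells on the same plate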); conditions: HUVEC TNFalpha-induced E-selectin immunofluorescence imaging, at 2 µM; inhibition: stronger effect = higher value; nuclei count: measured here: cell number, toxicity
[3] = Primary imaging screen for DUSP6 inhibitors that restore phospho-Erk in transfected HeLa cells, chemical complementation (AID 609;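 active = compounds giving at least 50% inhibition in the cell-based MKP-3 phosphatase rescue imaging test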;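 as to inhibition: phospho-Erk level distribution per well compared with pooled transfected vehicle control wells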); conditions: HeLa MKP-3 transfected, phospho-Erk imaging KS statistic, at 10 µM, cells stimulated with TPA for 15 min
[4] = target: Dual specificity protein phosphatase 6 (Homo sapiens) (UniProt Q16828); experiment: as above; conditions: HeLa MKP-3 transfected, phospho-Erk imaging KS statistic; at 10 µM; stronger effect = higher value; cells stimulated with TPA for 15 min
[5] = target: Voltage-gated potassium channel subunit beta-2 (Rattus norvegicus) (UniProt P62483); experiment: inhibitors of rat Kvbeta2 reductase activity – biochemical, NADPH fluorescence, primary screen (AID 622;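 active = fluorescence slope higher than the sample average by over 3 SD, cut at about -0.22 in these data, passing the limit was not always enough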;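 also: slope of raw intensity against log time taken from 70 to 1610 s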); conditions: recombinant KvBeta, 4-cyanobenzaldehyde reduction, at 10 µM, stronger effect = higher value
[6] = target: Voltage-gated potassium channel subunit beta-2 (Rattus norvegicus) (UniProt P62483); experiment: enhancers of rat Kvbeta2 NADPH turnover – biochemical, NADPH fluorescence, primary screen (AID 623;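 active = NADPH fluorescence slope more negative than the mean of all samples by about 3 SD, 99.7% confidence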;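 also: fluorescence intensity change per second fitted from 20 to 320 s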); conditions: Recombinant KvBeta, NADPH fluorescence decrease slope, 10 min; at 10 µM; stronger effect = lower value
[7] = target: Alpha-2C adrenergic receptor (Homo sapiens) (UniProt P18825); experiment: compounds altering alpha2C-coupled GIRK flux – cell-based, HEK293 alpha2C/GIRK1/2, thallium flux, primary screen (AID 624;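 active = fluorescence slope after compound addition differing from the mean of all screened samples at 99.7% confidence, in either direction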;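 also: slope of fluorescence ratio to pre-addition baseline per second over 15 to 24 s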); conditions: thallium flux BTC fluorescence, at 10 µM, actives lie on both sides
[8] = inhibitors of larval lipid processing in zebrafish, primary screen, whole organism, PED6 fluorescence, gall bladder and intestine (AID 686;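 active = a full or partial loss of lipid-probe fluorescence in the fish gall bladder, intestine or both, judged by eye; inactive = no fluorescence loss, or compound toxic to the fish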;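 also: larvae 5 to 7 days old with five fish per well; signal comes from phospholipase A2 cleavage of quenched PED6 carried via bile; overnight exposure to compound and PED6 before scoring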); conditions: Zebrafish larvae PED6 lipid processing, fluorescence scoring; screened at 20 µM (by protocol)
Method in brief: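 system = live zebrafish larvae aged 5-7 days, whole organism | probe or stimulus = ingested quenched lipid PED6 at 100 nM | doses = 20 µM single dose | timing = overnight exposure | detection = fluorescence microscopy with visual scoring of gall bladder and intestine | read-out = visual per-well fluorescence inhibition score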

[9] = loss of swimming-algae plug formation – whole organism, Chlamydomonas reinhardtii, WT vs cilia-less mutant, absorbance, 96-well, primary screen (AID 463189;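 active = inhibition at or above 50% relative to wild type and mutant plate controls; inactive = inhibition below 50%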;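 also: 0% = wild type cc124 cells in DMSO and 100% = ciliumless bld1 mutant cells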); conditions: Chlamydomonas reinhardtii gravitaxis, OD600 absorbance, 2 days; at 10 µM; stronger effect = higher value
[10] = measured here: cell density z-score
[11] = measured here: nuclear c-Myc green intensity z-score
[12] = measured here: nuclear pErk red intensity z-score, stronger effect = higher value

Alpha-2C adrenergic receptor (Homo sapiens), sequence (P18825 whole entry, looked up): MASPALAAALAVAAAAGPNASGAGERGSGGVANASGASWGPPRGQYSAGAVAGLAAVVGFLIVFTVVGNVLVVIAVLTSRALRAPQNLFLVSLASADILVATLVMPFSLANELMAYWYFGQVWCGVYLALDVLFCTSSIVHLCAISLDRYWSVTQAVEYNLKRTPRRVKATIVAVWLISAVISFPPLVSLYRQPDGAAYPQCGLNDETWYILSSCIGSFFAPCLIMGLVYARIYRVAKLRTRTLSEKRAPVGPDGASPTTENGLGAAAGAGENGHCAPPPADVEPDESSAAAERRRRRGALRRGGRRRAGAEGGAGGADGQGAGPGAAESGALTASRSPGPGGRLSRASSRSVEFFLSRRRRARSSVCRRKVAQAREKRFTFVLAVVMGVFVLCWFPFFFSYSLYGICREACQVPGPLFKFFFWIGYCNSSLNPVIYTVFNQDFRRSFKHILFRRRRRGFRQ
Voltage-gated potassium channel subunit beta-2 (Rattus norvegicus), sequence (P62483 whole entry, looked up): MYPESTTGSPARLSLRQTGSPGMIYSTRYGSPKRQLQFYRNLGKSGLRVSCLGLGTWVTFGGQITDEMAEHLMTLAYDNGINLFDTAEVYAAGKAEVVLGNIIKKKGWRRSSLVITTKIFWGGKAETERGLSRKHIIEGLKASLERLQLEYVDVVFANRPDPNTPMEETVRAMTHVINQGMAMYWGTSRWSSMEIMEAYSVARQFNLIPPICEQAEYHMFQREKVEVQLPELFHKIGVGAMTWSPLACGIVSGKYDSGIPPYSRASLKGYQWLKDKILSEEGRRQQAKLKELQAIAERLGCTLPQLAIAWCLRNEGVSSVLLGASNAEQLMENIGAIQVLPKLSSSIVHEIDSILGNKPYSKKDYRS
Dual specificity protein phosphatase 6 (Homo sapiens), sequence (Q16828 whole entry, looked up): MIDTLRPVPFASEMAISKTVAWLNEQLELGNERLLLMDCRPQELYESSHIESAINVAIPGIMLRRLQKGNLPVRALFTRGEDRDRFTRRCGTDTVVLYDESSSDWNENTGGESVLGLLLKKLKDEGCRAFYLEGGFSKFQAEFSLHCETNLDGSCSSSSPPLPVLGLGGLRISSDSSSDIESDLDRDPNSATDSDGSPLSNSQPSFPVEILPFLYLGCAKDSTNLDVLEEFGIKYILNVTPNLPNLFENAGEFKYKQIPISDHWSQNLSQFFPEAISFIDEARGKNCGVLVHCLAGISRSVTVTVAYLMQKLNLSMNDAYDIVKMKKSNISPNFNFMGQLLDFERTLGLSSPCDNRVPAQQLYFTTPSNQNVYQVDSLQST

SMILES | cell count [1] | inhibition [1] | inhibition [2] | nuclei count [2] | z-score [3, 10] | z-score [3, 11] | z-score [3, 12] | inhibition [4] | fluorescence slope [5] | NADPH fluorescence slope [6] | slope [7] | outcome [8] | inhibition [9]
COc1ccc(-c2nc3n(c2Br)CCC3)cc1 | 587 | -14.6% (inactive) | -22.2% (inactive) | 162% | 1.1 | 0.741 | -1.03 | 39% (inactive) | -0.503 (inactive) | -2.6e-05 (inactive) | 0.00527 (inactive) | inactive | 49.9% (inactive)
COCCCNC(=O)C(C#N)c1nc2ccccc2nc1N1CCN(Cc2ccccc2)CC1 (stereo unspecified) | 630 | -5.8% (inactive) | -33.3% (inactive) | 156% | -0.882 | -0.494 | -0.556 | -8.27% (inactive) | -0.472 (inactive) | -0.00034 (inactive) | 0.00118 (inactive) | inactive | 33.7% (inactive)
CC(=O)N1CCN(c2nc(CC(C)C)c3c(c2C#N)CCC3)CC1 | 524 | 0.5% (inactive) | -100% (inactive) | 145% | -0.27 | -0.142 | -0.203 | 5.26% (inactive) | -0.477 (inactive) | -4.8e-05 (inactive) | 0.00485 (inactive) | inactive | -18% (inactive)
CCCCC1(C(=O)OCC)CC(CN2CCOCC2)OC1=O (stereo unspecified) | 448 | -21.5% (inactive) | -182% (inactive) | 167% | -1.27 | -1.52 | 2.46 | -8.95% (inactive) | -0.314 (inactive) | 1.1e-05 (inactive) | 0.00504 (inactive) | inactive | 3.54% (inactive)
CSc1nc(N)c(C#N)c(-c2ccccc2Cl)c1C#N | 361 | -5.2% (inactive) | 16.8% (inactive) | 95% | -2.2 | 1.67 | -0.0312 | -2.07% (inactive) | -0.456 (inactive) | -0.000311 (inactive) | 0.00479 (inactive) | inactive | -18.7% (inactive)
C/C=C/c1ccccc1OCc1ccc(C(=O)O)o1 | 540 | -2.1% (inactive) | 9.9% (inactive) | 98.3% | -2.68 | 0.479 | 0.66 | 0.671% (inactive) | -0.571 (inactive) | -6.2e-05 (inactive) | 0.00529 (inactive) | inactive | -4.22% (inactive)
C=CCn1c(-c2ccccc2)n[nH]c1=S | 492 | -1.5% (inactive) | 71% (active) | 124% | -1.14 | 2.62 | -0.366 | 4.25% (inactive) | -0.512 (inactive) | -0.000177 (inactive) | 0.00512 (inactive) | inactive | 5.46% (inactive)
COCCN(C(=O)Nc1ccccc1)c1ccccc1C | 443 | -5.7% (inactive) | -107% (inactive) | 186% | -1.02 | -0.17 | -0.3 | -3.95% (inactive) | -0.32 (inactive) | 6.1e-06 (inactive) | 0.00472 (inactive) | inactive | -5.98% (inactive)
O=C1C=C(O)CC(c2ccco2)C1 (stereo unspecified) | 558 | 5.7% (inactive) | -59% (inactive) | 82% | 0.0297 | 0.982 | 0.298 | -6.48% (inactive) | -0.469 (inactive) | -0.00033 (inactive) | 0.00402 (inactive) | inactive | -1.54% (inactive)
CCOC(=O)c1[nH]c2ccc(Br)cc2c1NC(=O)CCN1CCN(C(=O)OCC)CC1 | 545 | -23.3% (inactive) | -94.6% (inactive) | 158% | -0.326 | -0.22 | -0.0275 | -7.86% (inactive) | -0.522 (inactive) | -4.7e-05 (inactive) | 0.00482 (inactive) | inactive | 18.6% (inactive)
CCOCc1nc(N)[nH]c(=O)c1Cc1ccc(OC(C)C)cc1 | 350 | -14.1% (inactive) | -184% (inactive) | 133% | 0.756 | -0.664 | -2.13 | 17% (inactive) | -0.436 (inactive) | -2e-05 (inactive) | 0.00784 (inactive) | inactive | 23.2% (inactive)
COc1ccc(Cn2c(=O)c3c(nc(NCCO)n3C)n(C)c2=O)cc1 | 336 | -3.5% (inactive) | -129% (inactive) | 131% | -0.216 | 1.13 | 0.242 | -0.624% (inactive) | -0.369 (inactive) | 3.5e-05 (inactive) | 0.00827 (inactive) | inactive | -14.7% (inactive)
COc1ccc(/C(O)=C2/C(=O)C(=O)N(CCCN(C)C)C2c2ccccc2)cc1OC (stereo unspecified) | 346 | -14.7% (inactive) | -317% (inactive) | 131% | -0.204 | -0.251 | 0.0495 | 9.39% (inactive) | -0.386 (inactive) | -3.5e-05 (inactive) | 0.00558 (inactive) | inactive | -0.889% (inactive)
CCCCCCc1cc2cc(C(=O)NC)c(=N)oc2cc1O | 346 | -2% (inactive) | -68.8% (inactive) | 90.1% | -0.814 | 2.52 | -2.41 | 13.2% (inactive) | -0.446 (inactive) | -6.7e-05 (inactive) | 0 (inactive) | inactive | -9.65% (inactive)
CCCOc1ccc(Cn2c(O)cc(=O)[nH]c2=O)cc1 | 568 | 0% (inactive) | -90.4% (inactive) | 188% | -0.648 | -0.788 | 0.279 | -8.95% (inactive) | -0.372 (inactive) | -3.5e-05 (inactive) | 0.00508 (inactive) | inactive | -1.95% (inactive)
N#CCCn1cnc2c(=S)nc[nH]c21 | 355 | -12.9% (inactive) | -142% (inactive) | 181% | 0.101 | 0.0894 | 1.37 | 1.6e-07% (inactive) | -0.438 (inactive) | -0.000132 (inactive) | 0.00509 (inactive) | inactive | -4.04% (inactive)
CCc1nnc(NC(=O)CSc2nc(C)c3c(c2C#N)CCCC3)s1 | 613 | -13.4% (inactive) | -129% (inactive) | 189% | -0.0126 | 0.0813 | -0.0712 | -0.674% (inactive) | -0.446 (inactive) | 4.7e-06 (inactive) | 0.00625 (inactive) | inactive | 9.29% (inactive)
Cc1nnc2n(Cc3ccccc3)c(=O)c3c4c(sc3n12)CN(Cc1ccccc1)CC4 | 628 | -8.2% (inactive) | 29.2% (inactive) | 167% | -0.0797 | 0.579 | 0.467 | -7.28% (inactive) | -0.423 (inactive) | -5e-05 (inactive) | 0.00348 (inactive) | inactive | 31.3% (inactive)
CSc1nc(O)c(Cc2ccccc2)c(=O)[nH]1 | 543 | 5.9% (inactive) | 23.6% (inactive) | 105% | -0.704 | -0.524 | -0.136 | 1.6e-07% (inactive) | -0.403 (inactive) | 2.5e-05 (inactive) | 0.00553 (inactive) | inactive | 33.4% (inactive)
COc1ccc(NC(=O)C2CSC3c4ccccc4C(=O)N23)cc1 (stereo unspecified) | 376 | 0.6% (inactive) | -32.1% (inactive) | 112% | -0.228 | 0.485 | -1.59 | -1.12% (inactive) | -0.355 (inactive) | 2.4e-05 (inactive) | 0.00604 (inactive) | inactive | 127% (active)
CN1C2C=C3C(C#N)=C(N)C(C#N)(C#N)[C@@H](c4ccsc4)[C@@H]3C1CC2 (stereo partly specified) | 589 | -9.3% (inactive) | 24% (inactive) | 148% | 1.76 | -1 | -0.0532 | 28.1% (inactive) | -0.396 (inactive) | 4.1e-06 (inactive) | 0.00648 (inactive) | inactive | 6.82% (inactive)
Clc1cccc(-c2nn3c(COc4ccccc4)nnc3s2)c1 | 559 | -2.3% (inactive) | -53% (inactive) | 139% | 0.34 | 0.334 | -0.356 | -9.66% (inactive) | -0.412 (inactive) | -0.000153 (inactive) | 0.00768 (inactive) | inactive | -2.6% (inactive)
Cc1nc2oc(C(=O)c3ccc(Br)cc3)c(N)c2c2c1COC(C)(C)C2 | 643 | -7.3% (inactive) | -142% (inactive) | 119% | 0.13 | -0.803 | -0.664 | 24.7% (inactive) | -0.532 (inactive) | -5.4e-05 (inactive) | 0.00462 (inactive) | inactive | 39.3% (inactive)
COc1cccc(C2/C(=C(/O)c3ccc(C)cc3)C(=O)C(=O)N2Cc2ccco2)c1 (stereo unspecified) | 552 | -6.3% (inactive) | -20% (inactive) | 123% | 0.537 | 0.655 | -1.35 | 4.72% (inactive) | -0.512 (inactive) | -5.6e-05 (inactive) | 0.00539 (inactive) | inactive | 15.2% (inactive)
CCN(CC)c1ccc2cc(-c3nnc(-c4ccncc4)o3)c(=O)oc2c1 | 490 | -5.2% (inactive) | -87.1% (inactive) | 137% | -0.456 | 1.6 | 0.914 | 72.4% (inactive) | -0.436 (inactive) | -0.000104 (inactive) | 0.00165 (inactive) | inactive | 6.54% (inactive)
N#CC1=C(N)N2C(=C(C#N)C1c1ccccc1)Sc1ccccc12 (stereo unspecified) | 653 | -14.8% (inactive) | 9.7% (inactive) | 116% | 1.49 | -0.461 | -0.35 | 17.7% (inactive) | -0.452 (inactive) | -9.4e-06 (inactive) | 0.0107 (inactive) | inactive | 44.9% (inactive)
O=C(CCC(=O)CCN1CCCCC1)CCN1CCCCC1 | 641 | -2.1% (inactive) | 5.3% (inactive) | 170% | -0.3 | 1.66 | 0.253 | 15.1% (inactive) | -0.506 (inactive) | -0.000129 (inactive) | 0.00498 (inactive) | inactive | 12.4% (inactive)
